Bioassay records: PubChem, The Scripps Research Institute Molecular Screening Center
ADAM10 inh: ADAM10 inhibition, QFRET primary screen. inhibition, % at 7 µM. AID 720582. recombinant ADAM10, EDANS/DABCYL FRET peptide cleavage, 3 h. 370,000 tested, 0.62% active. O14672;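 active = inhibition above a per-campaign cutoff equal to the mean of compounds falling between control-based bounds plus 3 SD, cut at about 20% in these data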;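 note: 0% = DMSO wells while the 100% control is not disclosed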
PLC-gamma1 inh: PLC-gamma1 (human) inhibition, primary screen | purified PLC-gamma1, fluorogenic substrate, fluorescence | inhibition, % at 12.2 µM | 370,000 tested, 0.84% active | AID 720700; in the data active = inhibition above about 9.5%
ADAM17 inh: ADAM17 inhibition, QFRET primary screen. P78536. 370,000 tested, 0.83% active. recombinant ADAM17, EDANS/DABCYL FRET peptide cleavage. inhibition, % at 6.95 µM. AID 720648;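 active = inhibition above the mean of compounds lying between control limits plus 3 SD, set per campaign, cut at about 8.5% in these data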;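 note: 0% = DMSO-only wells as the low control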
TbMetRS inhib: Trypanosoma brucei MetRS inhibition | 360,000 tested, 0.4% active | inhibition, % at 11.9 µM | AID 624268 | purified T. brucei MetRS, ATP depletion, Kinase-Glo luminescence;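 active = inhibition above a per-plate cutoff of the control wells' mean inhibition plus 3 SD, cut at about 5.5% in these data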;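 note: 0% = DMSO wells median and 100% = median of wells with control inhibitor compound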
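Measured by: Kinase-Glo luciferase luminescence reporting remaining unconsumed ATP. Material: purified T. brucei MetRS enzyme. Doses: 11.9 µM compound single dose, 0.9% DMSO. Medium: HEPES buffer containing pyrophosphatase, BSA, spermine, DTT. Times: 15 min preincubation, 2 h reaction, all 25 °C. Reagent: methionine, ATP and bulk E. coli tRNA.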
PLC-beta3 inh: inhibitors of human phospholipase C beta3. inhibition, % at 12.2 µM. 370,000 tested, 0.18% active. Purified PLC-beta3, fluorogenic substrate, fluorescence;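 note: 0% = median of compound wells on plate and 100% = full blocker control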
PLCgamma1 ctr: inhibits human PLC-gamma1 in PLC-beta3 counter-screen. inhibition, % at 12.3 µM. 3,300 tested, 3.1% active. purified PLC-gamma1, fluorogenic substrate, fluorescence. AID 743258. shares compounds with PLC-gamma1 inh; in the data active = inhibition above about 9.5%
PLCb3 confirm: confirmation of human PLC-beta3 inhibitors | purified PLC-beta3, fluorogenic substrate fluorescence | shares compounds with PLC-gamma1 inh | 3,300 tested, 1% active | inhibition, % at 12.3 µM
Starred values were filed as active, the others as inactive; i = inactive; / = not tested or not shown. This is a sample that favours compounds with a hit; in the whole collection about 2.3% have one here. Cut-off read from the data, not from the text of the source, unless noted: active = inhibition above about 11%; inactive = the rest.

SMILES	ADAM10 inh	PLC-gamma1 inh	ADAM17 inh	TbMetRS inhib	PLC-beta3 inh	PLCgamma1 ctr	PLCb3 confirm
CCc1cccc(NC(=O)CN(c2ccc(OC)cc2)S(=O)(=O)c2c(C)n[nH]c2C)c1	5	14*	4	-1	11*	16*	13*
CCOC(=O)C1(Cc2cccc(Cl)c2)CCCN(C(=O)c2cc(C)n(C)n2)C1 (stereo unspecified)	6	10*	3	0	-3	-2	1
O=C(CSC1=NNC(c2ccccn2)S1)Nc1ccccc1 (stereo unspecified)	2	-4	2	0	-11	/	/
COC(=O)c1cn(CC(=O)NCc2ccco2)c2ccccc12	-4	13*	-4	0	5	-5	-3
O=C(NCC(=O)N(c1ccccc1)C(C(=O)NC1CCCC1)c1cccnc1)c1ccco1 (stereo unspecified)	10	10*	7	-1	8	-6	-7
COCCCNCC1C(Oc2ccc(Cl)cc2)C(=O)N1c1ccccc1C (stereo unspecified)	-6	9.9*	0	-1	-1	-3	-2
CCCCCCCCN1C(=O)[C@@H](CC(=O)NCC2CCCCC2)C[C@@]2(C(=O)OC)C1=C[C@H](C(C)(C)C)O[C@@H]2C	-3	4	-1	/	5	/	/
Cc1cccn2c(=O)c3cc(C(=O)NCC4CCCO4)c(=N)n(C4CCCC4)c3nc12 (stereo unspecified)	i	i	i	0	i	/	/
CC(O)(c1cccc(F)c1)c1nc(-c2cccc(F)c2)cs1 (stereo unspecified)	2	11*	5	-1	-3	-2	0
CC(=O)N(CCc1ccccc1)c1ccc2c(c1)C1CC2CCN1C(=O)OCc1ccccc1 (stereo unspecified)	-6	-1	3	0	-2	/	/
COc1ccccc1NS(=O)(=O)c1cccc(NC(=O)CCNC(=O)c2ccccc2OC)c1	-2	0	1	-1	-1	/	/
Cc1cc(S(=O)(=O)Nc2ncnc3sccc23)ccc1F	4	2	3	0	2	/	/
O=C(CCn1nnc2ccccc21)N1CCN(c2cccc(C(F)(F)F)c2)CC1	2	2	3	/	1	/	/
C[C@@]12C(=O)Nc3ccc(Cl)cc3C(=O)N1[C@H]1c3cc(Cl)ccc3OC[C@@H]1[C@@H]2c1ccccc1	10	1	7	0	-1	/	/
O=[N+]([O-])c1ccc(-c2c(O)c3ccccc3c3nc4ccccc4nc23)cc1	1	8	2	0	11*	-2	-3
COc1ccc(C(c2c(C)[nH]n(-c3ccccc3)c2=O)c2c(C)[nH]n(-c3ccccc3)c2=O)cc1OC	2	25*	2	-1	8	1	0
COc1ccc(NC(=O)CSc2nnc(-c3ccccc3)n2Cc2ccco2)c(OC)c1	12	5	9	1	11*	1	1
OC(c1ccccc1)(c1ccccc1)C1CCN(CCCOc2cccc(Cl)c2)CC1	-14	6	0	/	-2	/	/
Clc1cccc(Cc2c(C3CCCCC3)nc3c4ccccc4ccn23)c1	-32	-5	-9	0	-13	/	/
O=[N+]([O-])c1ccc(-c2cnc3ccccc3n2)cc1	7	-5	-6	0	-6	/	/
CCCS(=O)(=O)N1CCCC(c2nc(-c3cccc(OC)c3)no2)C1 (stereo unspecified)	-2	-2	-6	-1	-3	/	/
CCCCC1CCC(c2nc(-c3ccccn3)no2)CC1 (stereo unspecified)	2	9.8*	3	0	3	-4	-4
COc1ccccc1N1CCN(C(c2cccs2)c2nnnn2C2CCCC2)CC1 (stereo unspecified)	-3	9.9*	1	0	2	1	1
Cc1ccc(Nc2nc(N)nc(CSC(=S)N3CCN(c4ccccc4)CC3)n2)cc1	-4	2	1	-1	-2	/	/
NC(=O)Nc1cccc2ccccc12	-36	-12	-7	0	-15	/	/
SMILES	ADAM10 inh	PLC-gamma1 inh	ADAM17 inh	TbMetRS inhib	PLC-beta3 inh	PLCgamma1 ctr	PLCb3 confirm
CCn1cc(C(=O)O)c(=O)c2cnc(N3CCN(C(=S)NC(=O)c4ccc(Cl)cc4Cl)CC3)nc21	-5	10.0*	2	0	5	-16	-7
C#CCOCCOCCOCCNc1nc(N2CCN(C(=O)[C@H](CCCN=C(N)N)n3cc(C(N)[C@@H](C)CC)nn3)CC2)nc(N2CCN(C(=O)[C@H](CC(N)=O)n3cc([C@@H](N)C(C)C)nn3)CC2)n1 (stereo partly specified)	6	4	2	0	14*	-1	-2
Oc1ccc(Cl)cc1N=Nc1ccccc1	5	-1	-1	-1	-2	/	/
COc1ccc(S(=O)(=O)N2CCCCCC2)cc1C(=O)N(C)CC(=O)Nc1c(Cl)cccc1Cl	-14	9.7*	1	-1	2	-2	3
COCC(=O)N(C)[C@H]1C[C@H]2c3[nH]c4cccc(-c5cccc(F)c5)c4c3CCN2C(=O)[C@H]1[C@H](C)O	-193	-53	-59	/	-77	/	/
CC1CCCCN1S(=O)(=O)c1ccc(N(C(=O)c2cnccn2)C(C(=O)NC2CCCCC2)c2cccs2)cc1 (stereo unspecified)	8	12*	5	-1	3	-7	-3
Cc1ccc(S(=O)(=O)N2CCN(C(=O)CSc3ccc(Cl)cc3)CC2)cc1	11	4	1	-1	3	/	/
COc1cccc(CNc2nc(NCC3CC3)nc3ccsc23)c1OC	-26	10.0*	0	0	6	-5	-2
COc1c(Cl)cc(Cl)cc1CNCc1ccccc1	9	11*	1	-1	11	-7	-3
CCCCCn1c(SCC2CCCO2)nc2cc(C(=O)N3CCC(C(N)=O)CC3)ccc2c1=O (stereo unspecified)	4	9.6*	6	0	1	-10	-7
CCOc1ccc(NC(=O)c2cccc(NC(=O)c3ccccc3)c2)cc1	4	11*	5	0	-5	-5	-1
Cc1ccc(NS(=O)(=O)c2ccc(NC(=O)c3ccccc3C(=O)O)cc2)c(C)c1	-2	-1	0	0	-5	/	/
CCCNC(=O)C(Cc1ccc(OC)cc1)NC(=O)c1ccc(C#N)cc1 (stereo unspecified)	-6	0	-3	0	1	/	/
CCN(CC(=O)Nc1ccc(NC(C)=O)cc1)C(=O)C1(c2ccc(Cl)cc2)CCC1	-2	0	-1	0	2	/	/
Cc1ccc(NC(=O)C2c3ccccc3Oc3ccccc32)c(C)c1	-7	-1	-2	-1	1	/	/
CCOC(=O)C1(CC2CCCCO2)CCN(S(=O)(=O)c2c(C)nn(C)c2C)CC1 (stereo unspecified)	1	13*	4	0	13*	-6	-3
COCCNC(=O)C(=O)N/N=C(\C)CC(=O)Nc1cccc(C(F)(F)F)c1	-5	2	-1	0	-3	/	/
c1ccc(N2CCN(c3ncnc4scc(-c5cccs5)c34)CC2)cc1	1	11*	-3	-1	-2	-3	0
